What all share (format): functional
The subject of test [1] is Escherichia coli. Kind of test: Antibacterial activity against AmpC-producing Escherichia coli isolate by broth microdilution method. An outline of the steps: (§1)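 Clinical E. coli isolates from Canadian ICUs (CAN-ICU), one per patient and site, genotypically confirmed ESBL or acquired AmpC producers. AmpC groups (EBC, DHA, FOX, CIT) were typed by multiplex PCR and sequencing. Isolates were stored at −80°C in skim milk and subcultured twice from frozen stock. MICs were determined in triplicate by CLSI broth microdilution.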
Background: Dilution methods test growth across graded concentrations, often in twofold steps.

The subject of test [2] is Escherichia coli. Kind of test: Antibacterial activity against AmpC-producing Escherichia coli assessed as resistant isolates by broth microdilution method. An outline of the steps: (§2)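 ICU clinical E. coli isolates, with ESBL or acquired AmpC genotype confirmed (AmpC families by multiplex PCR and sequencing), were stored at −80°C in skim milk and subcultured twice from frozen stock. MICs were determined in triplicate by CLSI broth microdilution. The panel included ampicillin, piperacillin-tazobactam, ceftriaxone, cefepime, cefoxitin, gentamicin, fluoroquinolones, carbapenems, doxycycline, tigecycline and trimethoprim-sulfamethoxazole.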

Test [3] deals with Escherichia coli. Kind of test: Antibacterial activity against ESBL-producing Escherichia coli isolate by broth microdilution method. An outline of the steps: as §1
Test [4] has as its system Escherichia coli. Kind of test: Antibacterial activity against ESBL-producing Escherichia coli assessed as resistant isolates by broth microdilution method. An outline of the steps:
as §2

Test [5] has as its system Escherichia coli. As to the kind of experiment: Antibacterial activity against AmpC-producing Escherichia coli assessed as sensitive isolates by broth microdilution method. Summed up:
as §1

Test [6] relates to Escherichia coli. Kind of test: Antibacterial activity against ESBL-producing Escherichia coli assessed as sensitive isolates by broth microdilution method. Summed up: as §1
The test system of test [7] is Escherichia coli. As to the kind of experiment: Antibacterial activity against ESBL-producing Escherichia coli isolate by broth microdilution method in presence of Tazobactam. An outline of the steps:
as §1

For test [8], the system named is Escherichia coli. As to the kind of experiment: Antibacterial activity against ESBL-producing Escherichia coli assessed as resistant isolates by broth microdilution method in presence of Tazobactam. Summed up: as §2
Test [9] deals with Escherichia coli. Kind of test: Antibacterial activity against AmpC-producing Escherichia coli isolate by broth microdilution method in presence of Tazobactam. An outline of the steps: as §1
Test [10] concerns Escherichia coli. Kind of test: Antibacterial activity against ESBL-producing Escherichia coli assessed as sensitive isolates by broth microdilution method in presence of Tazobactam. An outline of the steps:
as §1

Test [11] relates to Escherichia coli. As to the kind of experiment: Antibacterial activity against AmpC-producing Escherichia coli assessed as sensitive isolates by broth microdilution method in presence of Tazobactam. Summed up:
as §1

The text below walks through data of ChEMBL document CHEMBL1275413, “Comparison of antimicrobial resistance profiles among extended-spectrum-beta-lactamase-producing and acquired AmpC beta-lactamase-producing Escherichia coli isolates from Canadian intensive care units” (2008).

One may read the MIC as the smallest concentration in the dilution series that meets the test's criterion for growth inhibition. Read a low MIC as inhibition by little substance. What is called MIC50 is the lowest concentration that inhibits either 50% of growth or 50% of the strains tested, depending on the study. The MIC90 is the lowest concentration that inhibits either 90% of growth or 90% of the strains tested, depending on the study.

In brackets after ≈: the same amount, converted by molar mass. Where only a bound is given, the exact number is not on record here.

In the test with Escherichia coli [1], `CC1(C)S[C@@H]2[C@H](NC(=O)[C@H](N)c3ccccc3)C(=O)N2[C@H]1C(=O)O` [AMPICILLIN] gave an MIC of over 256 µg/mL, an MIC50 of over 256 µg/mL and an MIC90 of over 256 µg/mL. In the test on Escherichia coli [2], the Activity is 100%. Besides, in the test on Escherichia coli [3], the MIC was over 256 µg/mL, the MIC50 was over 256 µg/mL and the MIC90 is over 256 µg/mL. Moreover, the Activity in the test with Escherichia coli [4] turned out to be 100%.

Consider `CO/N=C(\C(=O)N[C@@H]1C(=O)N2C(C(=O)[O-])=C(C[N+]3(C)CCCC3)CS[C@H]12)c1csc(N)n1` [CEFEPIME], for which, in the test with Escherichia coli [1], the MIC was at most 1 µg/mL. Besides, the MIC50 against Escherichia coli [1] is at most 1 µg/mL; in the test on Escherichia coli [3], 8 µg/mL (≈ 16.6 µM). The figures for the MIC90 in the test on Escherichia coli [1] and in the test on Escherichia coli [3] were at most 1 µg/mL and 32 µg/mL (≈ 66.6 µM), respectively. In addition, the Activity in the test on Escherichia coli [4] came to 11.1%; in the test on Escherichia coli [5] it was 100%; in the test with Escherichia coli [6], 50%.

For `CO[C@@]1(NC(=O)Cc2cccs2)C(=O)N2C(C(=O)O)=C(COC(N)=O)CS[C@@H]21` [CEFOXITIN], the figures for the MIC50 against Escherichia coli [1] and against Escherichia coli [3] were 256 µg/mL (≈ 599 µM) and 8 µg/mL (≈ 18.7 µM), respectively. In addition, the MIC90 is over 256 µg/mL in the test on Escherichia coli [1] and 32 µg/mL (≈ 74.9 µM) against Escherichia coli [3]. Also, the Activity in the test with Escherichia coli [2] is 100%; in the test with Escherichia coli [4], 16.7%; with Escherichia coli [6] it was 61.1%.

`CO/N=C(\C(=O)N[C@@H]1C(=O)N2C(C(=O)O)=C(CSc3nc(=O)c(O)nn3C)CS[C@H]12)c1csc(N)n1` [CEFTRIAXONE]: the MIC50 against Escherichia coli [1] was 16 µg/mL (≈ 28.9 µM); with Escherichia coli [3], 128 µg/mL (≈ 231 µM). In addition, the results for the MIC90 against Escherichia coli [1] and with Escherichia coli [3] were 64 µg/mL (≈ 115 µM) and over 256 µg/mL, respectively. For the same compound, the Activity is recorded as 11.1% in the test with Escherichia coli [2], 83.3% in the test on Escherichia coli [4], 44.4% in the test with Escherichia coli [5] and 5.6% with Escherichia coli [6].

With `O=C(O)c1cn(C2CC2)c2cc(N3CCNCC3)c(F)cc2c1=O` [CIPROFLOXACIN], the MIC50 against Escherichia coli [1] is at most 0.06 µg/mL; in the test on Escherichia coli [3] it was over 16 µg/mL. Moreover, the MIC90 with Escherichia coli [1] and against Escherichia coli [3] was over 16 µg/mL throughout. Moreover, the Activity in the test on Escherichia coli [2] was determined as 11.1%; in the test on Escherichia coli [4] it was 83.3%; with Escherichia coli [5] it was 85.2%; in the test with Escherichia coli [6], 16.7%.

Regarding `C[C@H]1c2cccc(O)c2C(=O)C2=C(O)[C@]3(O)C(=O)C(C(N)=O)=C(O)[C@@H](N(C)C)[C@@H]3[C@@H](O)[C@@H]21.O` [DOXYCYCLINE], the results for the MIC50 against Escherichia coli [1] and in the test with Escherichia coli [3] were 2 µg/mL and 4 µg/mL, respectively. Moreover, the MIC90 with Escherichia coli [1] and in the test on Escherichia coli [3] was 64 µg/mL throughout. For the same compound, the Activity was 18.5% in the test with Escherichia coli [2], 33.3% with Escherichia coli [4], 66.7% in the test on Escherichia coli [5] and 61.1% with Escherichia coli [6].

Take `C[C@@H](O)[C@H]1C(=O)N2C(C(=O)O)=C(S[C@@H]3CN[C@H](C(=O)Nc4cccc(C(=O)O)c4)C3)[C@H](C)[C@H]12` [ERTAPENEM]: the MIC50 against Escherichia coli [1] and in the test with Escherichia coli [3] was 0.12 µg/mL (≈ 0.252 µM) each time. Also, the MIC90 is 0.5 µg/mL (≈ 1.05 µM) in the test with Escherichia coli [1] and 0.25 µg/mL (≈ 0.526 µM) in the test with Escherichia coli [3]. For the same compound, the Activity in the test on Escherichia coli [5] and in the test on Escherichia coli [6] was 100% throughout.

Turning to `C[C@H]1COc2c(N3CCN(C)CC3)c(F)cc3c(=O)c(C(=O)O)cn1c23.C[C@H]1COc2c(N3CCN(C)CC3)c(F)cc3c(=O)c(C(=O)O)cn1c23.O` [LEVOFLOXACIN], the MIC50 against Escherichia coli [1] was at most 0.06 µg/mL; with Escherichia coli [3], 16 µg/mL. In addition, the MIC90 with Escherichia coli [1] worked out at 16 µg/mL; in the test with Escherichia coli [3], 32 µg/mL. Besides, the Activity with Escherichia coli [2] was 26.6%; in the test on Escherichia coli [4], 83.3%; with Escherichia coli [5] it was 88.9%; with Escherichia coli [6], 16.7%.

Take `C[C@@H](O)[C@H]1C(=O)N2C(C(=O)O)=C(S[C@@H]3CN[C@H](C(=O)N(C)C)C3)[C@H](C)[C@H]12` [MEROPENEM]: in the test with Escherichia coli [1], the MIC is at most 0.12 µg/mL, the MIC50 is at most 0.12 µg/mL and the MIC90 is at most 0.12 µg/mL. In the test with Escherichia coli [3], this compound had a minimum inhibitory concentration (MIC) of at most 0.12 µg/mL, an MIC50 of at most 0.12 µg/mL and an MIC90 of at most 0.12 µg/mL. Further, the Activity in the test on Escherichia coli [5] was found to be 100%. Moreover, in the test on Escherichia coli [6], the Activity stood at 100%.

As to `CCN1CCN(C(=O)N[C@@H](C(=O)N[C@@H]2C(=O)N3[C@@H]2SC(C)(C)[C@@H]3C(=O)O)c2ccccc2)C(=O)C1=O` [PIPERACILLIN], the MIC50 in the test on Escherichia coli [7] and with Escherichia coli [9] was 2 µg/mL throughout. For the same compound, the MIC90 with Escherichia coli [7] and with Escherichia coli [9] was 8 µg/mL each time. Also, the Activity worked out at 5.6% with Escherichia coli [8], 94.4% with Escherichia coli [10] and 100% in the test on Escherichia coli [11].

For the compound `CN(C)c1cc(NC(=O)CNC(C)(C)C)c(O)c2c1C[C@H]1C[C@H]3[C@H](N(C)C)C(O)=C(C(N)=O)C(=O)[C@@]3(O)C(O)=C1C2=O` [TIGECYCLINE], the MIC50 with Escherichia coli [1] is 0.25 µg/mL (≈ 0.427 µM); against Escherichia coli [3], 0.5 µg/mL (≈ 0.854 µM). The MIC90 with Escherichia coli [1] is 0.5 µg/mL (≈ 0.854 µM); in the test on Escherichia coli [3], 1 µg/mL (≈ 1.71 µM). Also, the Activity with Escherichia coli [5] and in the test on Escherichia coli [6] was 100% each time.

With GENTAMICIN, the MIC50 in the test with Escherichia coli [1] was under 0.25 µg/mL; with Escherichia coli [3], 1 µg/mL. Further, the values for the MIC90 with Escherichia coli [1] and against Escherichia coli [3] were 8 µg/mL and 16 µg/mL, respectively. Moreover, the Activity in the test with Escherichia coli [2] turned out to be 3.7%; in the test on Escherichia coli [4], 27.8%; with Escherichia coli [5] it was 88.9%; with Escherichia coli [6], 66.7%.
